The record followed here is ChEMBL document CHEMBL1149444, “Discovery of imidazo[1,2-b][1,2,4]triazines as GABA(A) alpha2/3 subtype selective agonists for the treatment of anxiety” (J Med Chem, 2006).

pKi: −log10 of the molar value. Active and inactive are the calls of the source. The rule behind the calls is not given here.

Data set [1] in a line: Oral bioavailability in rhesus at 1 mg/kg, iv or 1 mg/kg, po. The settings on record: rhesus monkey, in vivo. In kind it is ADME, organism-based, Macaca mulatta. Put shortly: (§1)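 Pharmacokinetics in rat, dog or rhesus after 1 mg/kg iv and 1 mg/kg po dosing. Plasma clearance (mL/min/kg), half-life (h), volume of distribution (L/kg) and oral bioavailability (%) were derived.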

Data set [2] has as its system Rattus norvegicus. The data set can be described thus: Activity in rat elevated plus maze assay at 1 mg/kg, po. In kind it is functional, organism-based. Also noted: dose 1 mg/kg. In outline: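 Rats given test compound orally 30 min before a 5 min elevated plus maze session; vehicle 0.5% methyl cellulose po. Read-out is time on open arms as percentage of total time. n = 18 per group. Significance versus vehicle at p < 0.05.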

A short description of data set [3]: Oral bioavailability in dog at 1 mg/kg, iv or 1 mg/kg, po. The settings on record: in vivo. It is filed as ADME, organism-based, Canis lupus familiaris. In outline: as §1
The nature of data set [4]: Plasma clearance in rhesus at 1 mg/kg, iv or 1 mg/kg, po. It is filed as ADME, organism-based, Macaca mulatta. Particulars: rhesus monkey. In outline: as §1
In data set [5] the test system is Rattus norvegicus. As to the kind of experiment: Sedation in rat chain pulling assay upto 10 mg/kg, po. It is filed as functional, organism-based. The arrangement: dose 10 mg/kg. Put shortly: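 Rat chain-pulling assay for sedation. Mean response rate recorded over a 60 min trial starting immediately after oral dosing up to 10 mg/kg. n = 11-12 per group. Significance versus vehicle at p < 0.01.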

For data set [6], the species on record is Rattus norvegicus. The data set can be described thus: Plasma concentration in rat. It is filed as ADME, organism-based. The settings on record: in vivo. In outline: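 Central benzodiazepine receptor occupancy in rat after oral dosing, measured by displacement of [3H]Ro15-1788 binding. Plasma concentration was measured at the dose giving 50% occupancy.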

A short description of data set [7]: Volume of distribution in dog at 1 mg/kg, iv or 1 mg/kg, po. It is filed as ADME, organism-based, Canis lupus familiaris. Particulars: in vivo, read-out: Vdss. In outline:
as §1

The target of data set [8] is T1, GABA-A receptor; alpha-1/beta-3/gamma-2 (Homo sapiens, UniProt P14867+P18507+P28472).
T1 sequence (P14867 whole entry): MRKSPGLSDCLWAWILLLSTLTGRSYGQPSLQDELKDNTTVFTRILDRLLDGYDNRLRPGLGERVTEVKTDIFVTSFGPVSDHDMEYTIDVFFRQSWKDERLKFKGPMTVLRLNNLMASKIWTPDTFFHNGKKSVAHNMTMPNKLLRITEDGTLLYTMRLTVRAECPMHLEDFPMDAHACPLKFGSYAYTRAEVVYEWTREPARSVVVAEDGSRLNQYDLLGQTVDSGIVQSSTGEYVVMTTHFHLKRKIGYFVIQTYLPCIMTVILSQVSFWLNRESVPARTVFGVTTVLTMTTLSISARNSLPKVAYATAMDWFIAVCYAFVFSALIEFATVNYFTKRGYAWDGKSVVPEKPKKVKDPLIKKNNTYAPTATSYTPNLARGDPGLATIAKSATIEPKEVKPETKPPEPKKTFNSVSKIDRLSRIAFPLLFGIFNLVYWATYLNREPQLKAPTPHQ
T1 sequence (P18507 whole entry): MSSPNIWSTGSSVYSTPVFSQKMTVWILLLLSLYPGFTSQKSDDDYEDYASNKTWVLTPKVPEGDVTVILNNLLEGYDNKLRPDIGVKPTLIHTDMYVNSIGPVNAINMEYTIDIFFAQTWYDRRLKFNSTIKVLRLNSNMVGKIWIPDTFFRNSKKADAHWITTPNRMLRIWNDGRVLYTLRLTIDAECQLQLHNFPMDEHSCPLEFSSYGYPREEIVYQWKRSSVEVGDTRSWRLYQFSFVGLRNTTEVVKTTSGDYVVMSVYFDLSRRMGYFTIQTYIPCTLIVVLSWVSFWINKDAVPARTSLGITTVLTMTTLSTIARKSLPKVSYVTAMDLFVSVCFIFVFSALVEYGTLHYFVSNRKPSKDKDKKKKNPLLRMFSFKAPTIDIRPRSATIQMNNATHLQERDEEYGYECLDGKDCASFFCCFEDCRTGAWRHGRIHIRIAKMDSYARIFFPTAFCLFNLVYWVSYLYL
T1 sequence (P28472 whole entry): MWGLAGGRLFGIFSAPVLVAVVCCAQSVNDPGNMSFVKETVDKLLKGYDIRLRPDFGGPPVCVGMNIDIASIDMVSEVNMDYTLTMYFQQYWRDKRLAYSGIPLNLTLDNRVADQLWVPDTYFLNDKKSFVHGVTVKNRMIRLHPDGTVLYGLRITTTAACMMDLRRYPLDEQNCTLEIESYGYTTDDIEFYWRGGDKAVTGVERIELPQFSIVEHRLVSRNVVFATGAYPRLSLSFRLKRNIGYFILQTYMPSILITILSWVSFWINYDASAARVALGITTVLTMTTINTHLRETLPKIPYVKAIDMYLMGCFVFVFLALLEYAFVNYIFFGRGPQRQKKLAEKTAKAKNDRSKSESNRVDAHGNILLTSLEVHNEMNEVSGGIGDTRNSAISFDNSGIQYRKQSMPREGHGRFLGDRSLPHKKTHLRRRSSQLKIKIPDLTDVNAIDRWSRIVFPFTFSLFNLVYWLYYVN
The data set can be described thus: Displacement of [3H]Ro 15-1788 from recombinant human GABAA alpha-1 receptor plus beta3gamma2 expressed in L(tk-) cells. It is filed as cell-based.

Another data set has as its system Squirrel monkey. The data set can be described thus: Anxiolytic effect in squirrel monkey conditioned emotional response test at 0.3 mg/kg, po. The arrangement: dose 0.3 mg/kg. It is filed as functional, organism-based. The settings on record: Saimiri sciureus. In outline: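 Squirrel monkeys dosed po in 0.5% methyl cellulose vehicle. Anxiolysis was read as reversal of the suppression of lever pressing caused by a light cue signalling possible electric shock. Sedation was read as the rate of lever pressing for fruit juice reward on an RPI30 schedule. n = 10-11 per group, p < 0.05 versus vehicle.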

Data set [9] has as its target GABA-A receptor; alpha-3/beta-3/gamma-2 (Homo sapiens) (UniProt P18507+P28472+P34903). The data set can be described thus: Efficacy against recombinant human GABAA alpha3 receptor plus beta-3-gamma-2 expressed in L(tk-) cells by whole cell patch clamp method relative to chlordiazepoxide. In kind it is functional, cell-based. Put shortly: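 Whole-cell patch clamp on L(tk-) cells stably expressing the receptor (alpha plus beta3gamma2). GABA applied at an EC20-equivalent concentration. Modulation of the current measured with increasing test concentrations. Efficacy expressed relative to the maximal chlordiazepoxide response (set at 1.00) or as a percentage.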

The nature of data set [10]: Volume of distribution in rat at 1 mg/kg, iv or 1 mg/kg, po. In kind it is ADME, organism-based. Particulars: in vivo, read-out: Vdss. In outline: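 Rat pharmacokinetics after dosing at 1 mg/kg iv and 1 mg/kg po. Plasma clearance in mL/min/kg, half-life in h and volume of distribution in L/kg.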

As for `CC(C)(O)c1cnn2c(-c3ccc(F)c(-c4c(F)cccc4C#N)c3)cnc2n1`, the bioavailability in data set [1] is 29%; in data set [3] it was 22%. Also, the outcome with Rattus norvegicus [2] and in the data set with Squirrel monkey was Active. Besides, the clearance in [4] amounted to 5.8 mL/min/kg. In addition, the result in the data set on Rattus norvegicus [5] was inactive. In the data set listed under Rattus norvegicus [6], this molecule gave a concentration of 56 nM. The Vd in data set [7] amounted to 1.9 L/kg; in [10], 2.1 L/kg. In addition, the pKi in [8] was 9.14. In data set [9], the Efficacy amounted to 50%.
